By AUC(0-t) is commonly meant exposure summed from dosing to a finite time, without extrapolation to infinity. Read a low AUC(0-t) as less exposure. The clearance is the rate of elimination divided by the concentration. As a reminder, the bioavailability is dose-corrected exposure relative to a reference, in per cent. By Cmax is commonly meant the peak of the concentration-time curve. Usually Tmax stands for the time from dosing to the highest level. A word on the solubility: it is how much of the substance goes into solution per volume.

In brackets after ≈: the same amount, converted by molar mass.

1 compound from article PMC3337761 (Drug Development and Industrial Pharmacy, 2010) can be followed below.

The nature of data set [1]: Pharmacokinetics in rhesus macaques. The format is in vivo, Rhesus Macaques (Macaca mulatta). The procedure, abridged: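 Two rhesus macaques, fasted overnight with water allowed. Oral powder was mixed into a chocolate treat, with dose set by the amount eaten. After a 2-week washout, i.v. dosing used 5 mg/mL in 25% Cremophor EL/75% PBS. Ketamine 10 mg/kg i.m. for sampling. EDTA plasma taken pre-dose to 24 h, C18 SPE, then LC-ESI-MS (m/z 277; analogue internal standard; calibration 25 nM–2.5 µM). F = dose-normalised AUC po/iv.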

A short description of another data set: Solubility in solvents. The class given is physicochemical.
Setting [2] is: male, rhesus monkey, plasma, iv, 5 mg/kg.
Where [3] appears, read: male, rhesus monkey, plasma, po, 50 mg/kg.

Turning to `Clc1ccccc1C(c1ccccc1)(c1ccccc1)n1cccn1` [TRAM-34, 1-[(2-chlorophenyl)-diphenylmethyl]-1H-pyrazole], in data set [1] (setting [2]), the area under the curve AUC(0-t) worked out at 3.64 µM·h, the Vd came out at 11.1 L/kg and the clearance is 53.3 mL/min/kg. In addition, the bioavailability in data set [1] (male, rhesus monkey, plasma, oral, 50 mg/kg) was determined as 0.3%. For the same compound, in data set [1] (setting [3]), the AUC(0-t) came out at 0.103 µM·h, the concentration peaked (Cmax) at 22.5 nM and the time of peak concentration (Tmax) was found to be 2 h. This compound also had a Vd in data set [1] (oral powder without enteric coating, 50 mg/kg, Rhesus Macaques) of 6.5 L/kg. The solubility in “Solubility in solvents” (ethanol, organic solvent or mixture) was 4000 µg/mL (≈ 11.6 mM). In addition, the solubility in water entry in “Solubility in solvents” (water) was “practically insoluble in water”.
